Only some compounds are listed: those with a hit (about 5.9% of all), similar ones and a draw of the others.
T cruzi growth-1: blocks T. cruzi growth in NIH3T3 culture | T. cruzi beta-gal in NIH3T3, GalScreen luminescence, 90 h | inhibition, % at 8.34 µM | hit rate 5.9% among 77,000;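 active = mean inhibition above about 93%, with at least 55% of replicates each passing it, limit read from the data, passing the limit was not always enough; inconclusive = only one of those two conditions holds; inactive = neither condition holds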
KDM4C inh: blocks human GASC-1 (KDM4C) demethylase activity; Q9H3R0; inhibition, % at 12.5 µM; GST-KDM4C 2-372, H3K9me3 peptide, LANCE TR-FRET; hit rate 0.15% among 96,000;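 active = mean replicate inhibition above about 25%, with at least 55% of replicates also reaching it, limit read from the data, passing the limit was not always enough; inconclusive = only one of those two conditions met; inactive = neither condition met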
Target sequence (Q9H3R0 2-372 limits assumed): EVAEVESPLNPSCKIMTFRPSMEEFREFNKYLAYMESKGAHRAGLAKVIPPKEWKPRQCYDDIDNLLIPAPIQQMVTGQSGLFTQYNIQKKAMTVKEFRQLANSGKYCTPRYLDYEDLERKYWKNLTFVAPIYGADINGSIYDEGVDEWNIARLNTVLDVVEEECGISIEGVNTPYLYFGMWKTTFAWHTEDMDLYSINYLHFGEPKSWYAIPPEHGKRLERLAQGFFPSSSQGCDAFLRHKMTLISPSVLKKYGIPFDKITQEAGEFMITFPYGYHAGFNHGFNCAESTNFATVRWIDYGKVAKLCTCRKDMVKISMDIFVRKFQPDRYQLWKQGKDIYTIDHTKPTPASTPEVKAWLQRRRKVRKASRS
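System – N-terminal GST-fused human GASC-1 (KDM4C) fragment, residues 2-372 · Input – enzyme final amount 10 nM · Technique – LANCE TR-FRET, Eu antibody, ULight-streptavidin, EDTA, ex 340 nm, em 618/671 nm · Medium – HEPES buffer, pH 7.5, plus ascorbate · Incubation – enzyme reaction 30 min, then detection 60 min, both room temperature · Reagent – H3K9me3 peptide with Fe(II)/2OG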
IDH1 R132H inh: inhibitors of human IDH1 R132H; O75874; IDH1 R132H reductase, diaphorase/resazurin fluorescence, 60 min; inhibition, % at 10 µM; hit rate 0.18% among 70,000; AID 624101; in the data active = inhibition above about 34%; inconclusive = no clear call, values can overlap the other calls; inactive = below about 11%;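 note: 0% = DMSO and 100% = no enzyme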
Target sequence (O75874 whole entry R132H): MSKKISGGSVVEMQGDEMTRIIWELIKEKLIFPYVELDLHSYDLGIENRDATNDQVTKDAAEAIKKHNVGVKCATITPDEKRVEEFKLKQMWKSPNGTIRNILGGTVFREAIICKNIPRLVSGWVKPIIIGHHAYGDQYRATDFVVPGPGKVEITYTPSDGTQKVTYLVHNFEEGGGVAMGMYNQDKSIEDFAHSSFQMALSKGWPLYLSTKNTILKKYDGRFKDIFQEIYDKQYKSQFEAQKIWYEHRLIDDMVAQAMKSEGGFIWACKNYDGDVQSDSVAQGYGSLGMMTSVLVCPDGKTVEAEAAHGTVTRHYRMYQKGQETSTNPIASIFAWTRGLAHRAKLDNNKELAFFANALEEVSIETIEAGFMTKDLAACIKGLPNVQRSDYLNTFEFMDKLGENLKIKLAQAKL
Pf Dd2 inh: inhibitors of Plasmodium falciparum Dd2 growth. P. falciparum Dd2 growth, SYBR Green, 72 h; active compounds read low. activity change, % at 10 µM. hit rate 2.3% among 94,000; in the data active = activity change below about -80%; inconclusive = no clear call, values can overlap the other calls
T cruzi growth-2: blocks T. cruzi growth in NIH3T3 host cells | shares compounds with T cruzi growth-1 | T. cruzi beta-gal in NIH3T3, GalScreen luminescence, 90 h | inhibition, % at 8.35 µM | hit rate 72% among 5,600;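 active = mean replicate inhibition above about 95% and at least 55% of replicates individually reaching it, limit read from the data; inconclusive = only one of the two criteria is met; inactive = neither criterion is met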
T cruzi growth-3: blocks T. cruzi growth in NIH3T3 host cells. hit rate 21% among 5,600. shares compounds with T cruzi growth-1. T. cruzi beta-gal in NIH3T3, GalScreen luminescence, 90 h. inhibition, % at 2.09 µM;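 active = mean inhibition above about 95%, with at least 55% of replicates also reaching it, limit read from the data; inconclusive = meets just one of the two conditions; inactive = meets neither condition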;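 note: plate controls were neutral control median for no effect and positive control median for full effect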
NIH3T3 tox: NIH/3T3 (mouse) viability loss; shares compounds with T cruzi growth-1; NIH/3T3 viability, CellTiter-Glo ATP luminescence, 90 h; cytotoxicity (signal decrease), % at 8.35 µM; hit rate 14% among 5,600;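 active = mean signal decrease across replicates above about 35% based on untreated-well scatter, with enough replicates individually passing, limit read from the data; inconclusive = no rule stated though some were filed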;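 note: 0% = median of neutral control wells and 100% = median of positive control wells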
3T3 cytotox 2: cytotoxicity in mouse NIH/3T3 fibroblasts | shares compounds with T cruzi growth-1 | NIH/3T3 viability, CellTiter-Glo ATP luminescence, 90 h | inhibition, % at 24.9 µM | hit rate 56% among 5,600 | AID 651744;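 active = mean loss of cell viability signal at or above a set limit, and enough replicates individually reaching it; inconclusive = meets only the mean limit or only the replicate share; inactive = meets neither condition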;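 note: 0% = median of neutral control wells and 100% = median of positive control wells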
Numbers without * were called inactive; u = inconclusive; x = no result given; ! = a repeat was not active.

SMILES	T cruzi growth-1	KDM4C inh	IDH1 R132H inh	Pf Dd2 inh	T cruzi growth-2	T cruzi growth-3	NIH3T3 tox	3T3 cytotox 2
CC(C)C#Cc1ccc2c(c1)O[C@@H](CN(C)CC1CCCC1)[C@H](C)CN([C@H](C)CO)S2(=O)=O	92.0*	-2.6	0.1	-47.5	104.5*	98.1*	54.8*	104.5*
COc1ccc(CN(C)C[C@@H]2OCCCC[C@H](C)Oc3ccc(NC(=O)Nc4ccc(OC)cc4)cc3C(=O)N([C@@H](C)CO)C[C@@H]2C)cc1	99.5*	-0.2	2.3	-81.3*	106.8*	-6.9	11.3	62.8*
COc1ccc(C#Cc2cnc3c(c2)C(=O)N([C@@H](C)CO)C[C@H](C)[C@@H](CN(C)C(=O)CC2CC2)O3)cc1	96.8*	-1.1	-4.4	-66.8	60.1	30.5	-7.7	25.5
O=C(c1cccnc1)N1CCCCN2[C@H](C1)[C@@H](c1ccc(C#Cc3cccnc3)cc1)[C@@H]2CO	82.7	-1.1	x	1.9	x	x	x	x
C[C@@H]1CN([C@@H](C)CO)C(=O)c2cc(NC(=O)Cc3cn(C)c4ccccc34)ccc2O[C@H]1CN(C)S(=O)(=O)c1ccccc1	38.8	x	x	-22.1	x	x	x	x
C[C@@H]1CCCCO[C@@H](CN(C)C(=O)Nc2ccccc2)[C@H](C)CN([C@H](C)CO)C(=O)c2cc(NC(=O)Nc3ccccc3)ccc2O1	98.8*	-2.8	-0.6	-50.5	108.3*	60.1	1.9	2.7
C[C@@H]1CN([C@@H](C)CO)C(=O)c2c(c3ccccc3n2C)-c2ccccc2CO[C@H]1CN(C)S(=O)(=O)c1ccccc1	78.0	-1.6	x	-72.0	x	x	x	x
O=C(Nc1ccc(F)cc1)N1C[C@H]2[C@@H](c3ccccc31)[C@H](CO)N2C(=O)c1ccccc1	101.9*	0.8	x	-7.5	97.8*	64.4	-2.4	-3.8
C[C@@H]1CN([C@@H](C)CO)C(=O)c2cc(/C=C/c3ccccc3)cnc2O[C@@H]1CN(C)Cc1ccccc1F	107.7*	-2.9	0.2	-13.5	113.9*	79.6	32.0	55.8*
C[C@@H]1CN([C@H](C)CO)C(=O)Cc2cc(NC(=O)C3CCCCC3)ccc2O[C@@H]1CN(C)Cc1ccc(C(=O)Nc2ccccc2N)cc1	x	-2.1	x	-74.0	x	x	x	x
CC(C)C#Cc1ccc([C@@H]2[C@H](C#N)N(C(=O)C3CCC3)[C@H]2CO)cc1	u	-3.3	x	-16.6	103.7*	73.4	15.4	34.5*
C[C@H]1CN([C@@H](C)CO)S(=O)(=O)c2ccc(/C=C/c3ccccc3)cc2O[C@@H]1CN(C)C(=O)Nc1ccc(F)cc1	127.0*	-2.5	-2.2	-43.5	101.0*	93.1	1.2	59.6*
C[C@@H]1CN([C@@H](C)CO)S(=O)(=O)c2ccc(-c3cccc(C#N)c3)cc2O[C@@H]1CN(C)C(=O)c1ccccc1	109.3*	-0.5	0.4	-38.7	104.2*	55.9	54.2*	72.3*
C[C@@H]1CN([C@H](C)CO)S(=O)(=O)c2ccc(-c3ccc(F)cc3)cc2O[C@@H]1CN(C)C(=O)Nc1ccccc1F	110.4*	-2.4	x	-26.9	109.9*	49.7	28.3	37.4*
O=S(=O)(Cc1ccccc1)N1CCCCN2[C@H](C1)[C@H](c1ccc(-c3ccncc3)cc1)[C@@H]2CO	-25.9	0.5	x	-21.9	x	x	x	x
COc1ccc(S(=O)(=O)N(C)C[C@@H]2OCCCC[C@H](C)Oc3ccc(NS(=O)(=O)c4cccs4)cc3C(=O)N([C@@H](C)CO)C[C@H]2C)cc1	52.2	0.8	4.6	-76.4	x	x	x	x
CNC[C@H]1OCCCC[C@H](C)Oc2ccc(NC(=O)Nc3ccc4c(c3)OCO4)cc2C(=O)N([C@H](C)CO)C[C@@H]1C	41.4	-0.8	x	19.1	x	x	x	x
C[C@H](CO)N1C[C@H](C)[C@@H](CN(C)Cc2ccc(C(F)(F)F)cc2)OCCCC[C@H](C)Oc2ccc(NC(=O)Nc3ccc(F)cc3)cc2C1=O	u	-0.4	x	-10.9	94.6	110.0*	10.1	12.9
C[C@@H]1CCCCO[C@H](CN(C)C(=O)Nc2ccc(F)cc2)[C@H](C)CN([C@@H](C)CO)C(=O)c2cc(NC(=O)Nc3ccc(C(F)(F)F)cc3)ccc2O1	97.1*	-0.7	1.6	-38.3	102.2*	115.0*	21.8	16.0
O=C(CCCCCC(=O)N/N=C/c1cc(Br)cs1)NO	x	x	0.1	x	x	x	x	x
COc1ccc(-c2ccc([C@H]3[C@@H](CO)N(C(=O)CN(C)C)[C@H]3C#N)cc2)cc1	105.1*	-0.3	-0.1	-0.3	108.5*	21.7	19.6	u
C[C@H](CO)N1C[C@H](C)[C@H](CN(C)S(=O)(=O)c2ccccc2)Oc2ncc(C#Cc3ccc(C(F)(F)F)cc3)cc2C1=O	91.7*	-6.5	1.3	-51.1	107.4*	81.1	32.5	31.8*
C[C@H]1CN([C@@H](C)CO)C(=O)CCCn2cc(nn2)CO[C@@H]1CN(C)C(=O)Nc1ccc(C(C)(C)C)cc1	-5.4	x	3.1	-1.8	x	x	x	x
Cc1ccc(S(=O)(=O)N(C)C[C@@H]2Oc3ncc(C#Cc4ccc(C(F)(F)F)cc4)cc3C(=O)N([C@H](C)CO)C[C@@H]2C)cc1	u	-3.6	0.3	-44.8	89.1	112.0*	33.7	38.8*
CN(C)C(=O)c1cccc(-c2ccc3c(c2)[C@@H]2[C@@H](CCN2C(=O)C2CCOCC2)[C@@H](CO)N3)c1	94.1	1.2	x	4.0	x	x	x	x
SMILES	T cruzi growth-1	KDM4C inh	IDH1 R132H inh	Pf Dd2 inh	T cruzi growth-2	T cruzi growth-3	NIH3T3 tox	3T3 cytotox 2
COc1ccc(S(=O)(=O)N(C)C[C@H]2OCc3ccccc3-c3c(n(C)c4ccccc34)C(=O)N([C@H](C)CO)C[C@@H]2C)cc1	-13.0	-0.1	x	22.3	x	x	x	x
CCC(=O)N1CCCCN2[C@@H](CO)[C@H](c3ccc(-c4cccc(C#N)c4)cc3)[C@@H]2C1	107.2*	0.7	x	27.0	85.2	77.1	29.1	61.4*
CCCC#Cc1ccc2c(c1)O[C@H](CN(C)Cc1ccc3c(c1)OCO3)[C@@H](C)CN([C@H](C)CO)S2(=O)=O	100.7*	-1.1	-0.1	x	98.1*	92.0	25.6	106.0*
C/C=C/c1ccc(C2[C@@H]3CN(C(=O)Nc4ccc(F)cc4)C[C@H]2N3)cc1 (stereo not given in full)	x	0.1	x	-53.8	x	x	x	x
O=C(Nc1ccccc1[N+](=O)[O-])c1cccc(S(=O)(=O)N2CCOCC2)c1	x	x	-0.4	x	x	x	x	x
Cc1ccccc1-c1nc(S(=O)(=O)c2ccc(Cl)cc2)c(NCc2cccnc2)o1	x	x	-0.1	x	x	x	x	x
Cc1ccc(S(=O)(=O)Nc2ccc3c(c2)C(=O)N([C@H](C)CO)C[C@@H](C)[C@H](CN(C)S(=O)(=O)c2ccc(F)cc2)OCCCC[C@@H](C)O3)cc1	109.0*	0.2	1.1	-56.9	101.8*	76.4	6.3	-17.3
C[C@@H]1CCCCO[C@@H](CN(C)C(=O)CCCN(C)C)[C@@H](C)CN([C@H](C)CO)C(=O)c2cc(N(C)C)ccc2O1	108.1*!	0.2	0.0	13.6	54.7	1.0	7.6	9.0
COc1ccc(S(=O)(=O)Nc2ccc3c(c2)C(=O)N([C@@H](C)CO)C[C@H](C)[C@H](CN(C)S(=O)(=O)c2ccc(OC)cc2)OCCCC[C@H](C)O3)cc1	100.9*	0.2	x	-65.4	110.7*	16.6	-0.4	-10.0
C[C@@H]1CN([C@@H](C)CO)C(=O)c2cccc(NC(=O)Nc3ccc(C(F)(F)F)cc3)c2O[C@@H]1CN(C)C(=O)Nc1cccc2ccccc12	63.1	-1.5	0.3	-68.9	x	x	x	x

Bioassay records (PubChem BioAssay)
